Laboratory results reported in paper PMC6718129 (Drug Design, Development and Therapy, 2019).

Tests used:
[1] = system: phosphorylated Rb protein in A-549 cell line; test: Rb phosphorylation by quantitative immunofluorescence; type: cell-based, human; details: A-549, dose-response
In short: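 A-549 cells were treated with vehicle or test compound (less than 100 µM down to 50 nM) for 24 or 48 hr. Nuclear phospho-Rb was measured by immunofluorescence, and total DNA content per cell gave the cell-cycle phase. Automated image analysis quantified P-Rb changes as dose–response curves, from which IC50 values were taken.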

A-549 cell line = test: Cell cycle distribution by total DNA content; type: cell-based, human; details: A-549, 24 and 48 hrs
In short: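 A-549 cells treated 24 or 48 hr over a range from below 100 µM down to 50 nM, alongside a reference drug. Total DNA content per cell was quantified to assign cell cycle phase, together with immunofluorescent imaging of nuclear phosphorylated Rb. Automated image analysis quantified changes, and IC50 values were taken from dose–response curves.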

CCN(CC)CCNC(=O)c1c(C)[nH]c(/C=C2\C(=O)Nc3ccc(F)cc32)c1C [Sunitinib]
levels of phosphorylated Rb protein (immunofluorescence) [1]: substantially reduced the extent of phosphorylated Rb protein in a dose-dependent fashion
Cell cycle influences (A-549 cell line): increase in the percentage of cells in the S or G2/M phases of the cell cycle, with a concomitant reduction in the G1 phase
